Here are results for nine molecules from ChEMBL document CHEMBL4004789, “Isochromans and Related Constituents from the Endophytic Fungus Annulohypoxylon truncatum of Zizania caduciflora and Their Anti-Inflammatory Effects” (J Nat Prod, 2017).

SMILES strings stand for the structures. Activity calls are given as the source filed them. No cut-off for these calls is given here.

The nature of series [1]: Cytotoxicity against C57BL/6 mouse BMDC at 50 uM after 24 hrs by CCK8 assay. Type of series: cell-based. The essentials:
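GM-CSF-derived C57BL/6 BMDCs were seeded at ~1 × 10⁴ cells/well and cultured overnight. Compound was added across a dose series for 24 h. CCK-8 reagent was then added for 1 h, and absorbance at 450 nm was read as viable cell number. Triplicate wells.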
(Tetrazolium dyes change colour on reduction, which living cells bring about.)

Series [2] can be described thus: Anti-inflammatory activity in C57BL/6 mouse BMDC assessed as inhibition of LPS-induced IL-6 production pretreated for 1 hr followed by LPS-stimulation after 18 hrs by ELISA. Type of series: functional, cell-based. The gist of the method: (§1)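 BMDCs came from wild-type C57BL/6 bone marrow, cultured 6 days with GM-CSF-containing J558L supernatant in RPMI 1640 with 10% FBS; loosely adherent cells were used. Cells were plated at 1 × 10⁵/well and pretreated 1 h with compound at 2, 5, 10, 25 and 50 μM. Stimulation was 10 ng/mL S. minnesota LPS. Murine cytokine in 18 h supernatants was measured by ELISA. Mean + SD, ≥3 independent experiments in triplicate.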
(An ELISA detects its analyte on a solid surface through an enzyme-linked reagent.)

The nature of series [3]: Anti-inflammatory activity in C57BL/6 mouse BMDC assessed as inhibition of LPS-induced IL12 p40 production pretreated for 1 hr followed by LPS-stimulation after 18 hrs by ELISA. Type of series: functional, cell-based. The gist of the method: as §1
A short description of series [4]: Anti-inflammatory activity in C57BL/6 mouse BMDC assessed as inhibition of LPS-induced TNFalpha production pretreated for 1 hr followed by LPS-stimulation after 18 hrs by ELISA. The class given is functional, cell-based. The gist of the method: as §1
In series [5] the test system is BMDC. As to the kind of experiment: Anti-inflammatory activity in C57BL/6 mouse BMDC assessed as inhibition of LPS-induced IL-6 production at 50 uM pretreated for 1 hr followed by LPS-stimulation after 18 hrs by ELISA. Type of series: functional, cell-based. The gist of the method:
(§2)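 Wild-type C57BL/6 mouse bone marrow cells were grown 6 days in RPMI 1640 with 10% FBS, 50 μM β-ME, 2 mM glutamine and 3% J558L supernatant (GM-CSF). Non-adherent DCs were plated at 1 × 10⁵/well and given compound at 50 μM for 1 h. They were then stimulated with 10 ng/mL Salmonella minnesota LPS. Supernatant cytokine was measured by ELISA at 18 h. Mean + SD, ≥3 independent experiments in triplicate.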

In series [6] the test system is BMDC. Briefly: Anti-inflammatory activity in C57BL/6 mouse BMDC assessed as inhibition of LPS-induced IL12 p40 production at 50 uM pretreated for 1 hr followed by LPS-stimulation after 18 hrs by ELISA. Type of series: functional, cell-based. The essentials:
as §2

For series [7], the system named is BMDC. Briefly: Anti-inflammatory activity in C57BL/6 mouse BMDC assessed as inhibition of LPS-induced TNFalpha production at 50 uM pretreated for 1 hr followed by LPS-stimulation after 18 hrs by ELISA. The class given is functional, cell-based. The gist of the method:
as §2

What is called IC50 is the midpoint of a concentration-inhibition curve. Turning to `COc1c(O)cc2c(c1O)CO[C@H](C)C2`, the Activity entry in series [1] is recorded as “Non-Toxic”. Moreover, the IC50 in series [2], in series [3] and in series [4] was above 100 µM each time.
Turning to `COc1cc2c(c(O)c1OC)CO[C@H](C)C2`, the Activity result in series [1] was “Non-Toxic”. The 50% inhibitory concentration (IC50) in series [2], in series [3] and in series [4] was above 100 µM in each case.
Consider `COc1cc2c(c(O)c1OC)CO[C@H](C)[C@H]2O`, for which, in series [1], the Activity entry is “Non-Toxic”. Also, the half-inhibitory concentration (IC50) in series [2], in series [3] and in series [4] was above 100 µM throughout.
Take `COc1c2c(cc(O)c1O[C@H]1O[C@H](CO)[C@@H](O)[C@H]1O)C[C@@H](C)OC2`: the Activity entry in series [1] is recorded as “Non-Toxic”. Besides, the IC50 in series [2], in series [3] and in series [4] was above 100 µM throughout.
Take `COc1cc2c(c(O)c1O)CO[C@H](C)[C@H]2O`: the Activity entry in series [1] was “Non-Toxic”. Moreover, the IC50 in series [2], in series [3] and in series [4] was above 100 µM in each case.
For `C[S+]([O-])c1ccc(-c2nc(-c3ccc(F)cc3)c(-c3ccncc3)[nH]2)cc1` (stereo not drawn) [SB-203580], the values for the IC50 in series [2], in series [3] and in series [4] were 3.5 µM, 5 µM and 7.2 µM, respectively.
Turning to `Cc1ccc2c(c1O)C(=O)O[C@H](C)C2`, in series [1], the Activity result is reported as “Non-Toxic”. The IC50 in series [2], in series [3] and in series [4] was above 100 µM in each case.
Take `C[C@@H]1Cc2cc(O)cc(O)c2CO1`: in series [1], the Activity entry is “Non-Toxic”. Besides, the IC50 in series [2], in series [3] and in series [4] was above 100 µM in each case.
On to `C[C@@H]1CC2=C(CO1)C(=O)[C@](C)(O)[C@@H](O)C2`, for which the Activity result in series [1] is given as “Non-Toxic”. The figures for the IC50 in series [2], in series [3] and in series [4] were 5.3 µM, 19.4 µM and 37.6 µM, respectively. For the same molecule, the inhibition result in the series on BMDC [5], in the series on BMDC [6] and in the series on BMDC [7] was “Active” throughout.
